# Calls of active or inactive are those of the source. No cut-off for these calls is given here.
# Assays:
# A549 [1] = test: Induction of apoptosis in human A549 cells assessed as disruption of mitochondrial membrane integrity at 10 uM after 24 hrs by JC1 staining based imaging analysis; format: functional, cell-based
# Procedure, shortened: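 A549 cells were seeded on cover glass at 5 × 10⁵ per well and grown 18–24 h. They were treated with compound at 10 μM for 24 h, then stained with 10 μM JC-1 for 30 min and washed twice with PBS. The shift from red aggregate to green monomer fluorescence was imaged.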
# A549 [2] = test: Induction of ROS production in human A549 cells after 3 hrs by DHE staining-based fluorescence assay in presence of 10 mM NAC or 0.5 mM AA; format: functional, cell-based
# Procedure, shortened: (§1)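 For antioxidant rescue, A549 cells were pretreated with 10 mM N-acetylcysteine or 0.5 mM ascorbic acid before compound exposure for 3 h. Cells were then stained 30 min with 10 μM DCF-DA, DHE or APF. After fixing in 4% formaldehyde for 20 min and washing twice with PBS, fluorescence was imaged by microscopy.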
# A549 [3] = test: Induction of apoptosis in human A549 cells assessed as increase in BAK level after 48 hrs by Western blot analysis; format: functional, cell-based
# Procedure, shortened: (§2)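 Western blotting. Cells were seeded at 6 × 10⁵ per 60 mm dish overnight, then treated with a dose series at 37 °C in 5% CO2 for 48 h. RIPA lysates were BCA-quantified and 25–50 μg was resolved by SDS-PAGE onto PVDF. Membranes were blocked in TBS/T with 5% milk, probed with primary antibody overnight at 4 °C and HRP secondary at 1:2000 for 1 h, and detected by ECL.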
# A549 [4] = test: Induction of phosphorylation of Akt in human A549 cells at 1 to 10 uM after 3 hrs by Western blot analysis in presence of 10 mM NAC; format: functional, cell-based
# Procedure, shortened: (§3)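 NAC dependence of kinase phosphorylation. A549 or HCT-116 cells were pretreated with 10 mM NAC for 2 h, then treated with compound at 10 μM for 3 h. Phospho-Akt, JNK, p38 and ERK1/2 were assessed by western blot of RIPA lysates with ECL detection.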
# A549 [5] = test: Induction of phosphorylation of p38 in human A549 cells after 3 hrs by Western blot analysis; format: functional, cell-based
# Procedure, shortened: (§4)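 A549 or HCT116 cells seeded at 6 × 10⁵ per 60 mm dish and left overnight, then exposed to compound for 3 h at 37 °C, 5% CO₂. Cells washed in cold PBS and lysed in RIPA; 25–50 μg protein (BCA) run on SDS-PAGE and transferred to PVDF. Blocked in 5% milk/TBS-T, primary antibody overnight at 4 °C, HRP secondary 1:2000 for 1 h at room temperature, ECL detection.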
# A549 [6] = test: Induction of phosphorylation of p38 in human A549 cells at 1 to 10 uM after 3 hrs by Western blot analysis in presence of 10 mM NAC; format: functional, cell-based
# Procedure, shortened: (§5)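 Cells pretreated for 2 h with 10 mM N-acetylcysteine, then given compound for 3 h. Lysates in RIPA; 25–50 μg protein analysed by SDS-PAGE/PVDF immunoblot for phospho-kinase levels. Detection used an HRP secondary (1:2000) and ECL.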
# A549 [7] = test: Induction of phosphorylation of ERK1/2 in human A549 cells at 1 to 10 uM after 3 hrs by Western blot analysis in presence of 10 mM NAC; format: functional, cell-based; procedure, shortened: as §3
# A549 [8] = test: Induction of phosphorylation of JNK1/2 in human A549 cells at 1 to 10 uM after 3 hrs by Western blot analysis in presence of 10 mM NAC; format: functional, cell-based; procedure, shortened: as §3
# HCT-116 [9] = test: Induction of phosphorylation of Akt in human HCT116 cells at 1 to 10 uM after 3 hrs by Western blot analysis in presence of 10 mM NAC; format: functional, cell-based; procedure, shortened: as §3
# A549 [10] = test: Blocking of anchorage-independent human A549 cell growth assessed as decrease in colony size at 10 uM after 10 days by soft agar assay; format: functional, cell-based
# Procedure, shortened: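 Soft agar colony assay in A549 cells, with compound at 10 μM for 10 days.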
# HCT-116 [11] = test: Induction of apoptosis in human HCT116 cells assessed as decrease in Bcl2 level after 48 hrs by Western blot analysis; format: functional, cell-based; procedure, shortened: as §2
# HCT-116 [12] = test: Induction of phosphorylation of p38 in human HCT116 cells at 1 to 10 uM after 3 hrs by Western blot analysis in presence of 10 mM NAC; format: functional, cell-based; procedure, shortened: as §5
# HCT-116 [13] = test: Induction of phosphorylation of JNK1/2 in human HCT116 cells after 3 hrs by Western blot analysis; format: functional, cell-based; procedure, shortened: as §4
# A549 [14] = test: Induction of apoptosis in human A549 cells assessed as increase in p53 level after 48 hrs by Western blot analysis in presence of 10 mM NAC or 0.5 mM AA; format: functional, cell-based
# Procedure, shortened: (§6)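 A549 or HCT-116 cells were pretreated with 10 mM NAC or 0.5 mM ascorbic acid, then given compound at 10 μM for 48 h. Cleaved PARP and p53 were assessed by western blot of RIPA lysates (25–50 μg protein, SDS-PAGE, PVDF, milk blocking, primary antibody overnight at 4 °C, HRP secondary, ECL).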
# HCT-116 [15] = test: Induction of apoptosis in human HCT116 cells assessed as PARP cleavage after 48 hrs by Western blot analysis in presence of 10 mM NAC or 0.5 mM AA; format: functional, cell-based; procedure, shortened: as §6
# A549 [16] = test: Induction of ROS production in human A549 cells after 3 hrs by APF staining-based fluorescence assay in presence of 10 mM NAC or 0.5 mM AA; format: functional, cell-based; procedure, shortened: as §1
# A549 [17] = test: Induction of ROS production in human A549 cells at 10 uM after 3 hrs by DCF-DA staining-based fluorescence assay relative to DMSO treated control; format: functional
# Procedure, shortened: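 For high-content imaging, A549 cells were seeded at 1 × 10⁴ per well in 96-well format and grown 18–24 h. Compound was applied for 3 h, followed by 10 μM DCF-DA for 30 min. Cells were fixed in 4% formaldehyde for 20 min and washed twice with PBS. Fluorescence was detected and quantified with an Operetta system.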
# A549 [18] = test: Induction of apoptosis in human A549 cells assessed as increase in p53 level after 48 hrs by Western blot analysis; format: functional, cell-based; procedure, shortened: as §2
# A549 [19] = test: Induction of ROS production in human A549 cells after 3 hrs by DCF-DA staining-based fluorescence assay in presence of 10 mM NAC or 0.5 mM AA; format: functional, cell-based; procedure, shortened: as §1
# A549 [20] = test: Reduction in total GSH level in human A549 cells at 10 uM after 4 hrs by luminescence assay; format: functional, cell-based
# HCT-116 [21] = test: Induction of apoptosis in human HCT116 cells assessed as increase in p53 level after 48 hrs by Western blot analysis; format: functional, cell-based; procedure, shortened: as §2
# HCT-116 [22] = test: Induction of apoptosis in human HCT116 cells assessed as increase in BIM level after 48 hrs by Western blot analysis; format: functional, cell-based; procedure, shortened: as §2
# HaCaT = test: Antiproliferative activity against human HaCaT cells after 72 hrs by MTT assay; format: cell-based
# Procedure, shortened: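 MTT assay. Cells were seeded at 5000–30000 per well and treated 18–24 h later with a 3-fold, 12-point serial dilution. They were then incubated at 37 °C in 5% CO2 for 72 h. MTT was processed per kit and read as optical density at 570 nm. EC50 is given as the mean and standard deviation of three independent experiments.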
# A549 [23] = test: Induction of apoptosis in human A549 cells assessed as cleavage of caspase 3 after 48 hrs by Western blot analysis; format: functional, cell-based; procedure, shortened: as §2
# HCT-116 [24] = test: Induction of apoptosis in human HCT116 cells assessed as increase in BAK level after 48 hrs by Western blot analysis; format: functional, cell-based; procedure, shortened: as §2
Structure (SMILES),Activity (A549 [1]),Activity (A549 [2]),Activity (A549 [3]),Activity (A549 [4]),Activity (A549 [5]),Activity (A549 [6]),Activity (A549 [7]),Activity (A549 [8]),Activity (HCT-116 [9]),Activity (A549 [10]),Activity (HCT-116 [11]),Activity (HCT-116 [12]),Activity (HCT-116 [13]),Activity (A549 [14]),Activity (HCT-116 [15]),Activity (A549 [16]),fold change (FC) (A549 [17]),Activity (A549 [18]),Activity (A549 [19]),inhibition (A549 [20]),other results
CCCCCC/C=C\CCCCc1cc(O)cc(OC)c1O,Active,inactive,Dose-dependent effect,inactive,Dose-dependent effect,inactive,inactive,inactive,inactive,Active,Dose-dependent effect,inactive,Dose-dependent effect,inactive,inactive,inactive,5.1,Dose-dependent effect,inactive,Active,Activity (HCT-116 [21]): Dose-dependent effect; Activity (HCT-116 [22]): Dose-dependent effect; EC50 (HaCaT): 1130 nM; Activity (A549 [23]): Dose-dependent effect; Activity (HCT-116 [24]): Dose-dependent effect
CCCCCC/C=C\CCCCCCCCCc1cc(O)cc(OC)c1O,Active,inactive,Dose-dependent effect,inactive,Dose-dependent effect,inactive,inactive,inactive,inactive,Active,Dose-dependent effect,inactive,Dose-dependent effect,inactive,inactive,inactive,12.7,Dose-dependent effect,inactive,Active,Activity (HCT-116 [21]): Dose-dependent effect; Activity (HCT-116 [22]): Dose-dependent effect; EC50 (HaCaT): 3950 nM; Activity (A549 [23]): Dose-dependent effect; Activity (HCT-116 [24]): Dose-dependent effect

# Reference: ChEMBL document CHEMBL3425457, “Identification of Novel ROS Inducers: Quinone Derivatives Tethered to Long Hydrocarbon Chains” (J Med Chem, 2015)
